# Test results published in ChEMBL document CHEMBL4177755, “Combating Drug-Resistant Fungi with Novel Imperfectly Amphipathic Palindromic Peptides” (J Med Chem, 2018).
# Tests used:
# [1] = Cytotoxicity against mouse RAW264.7 cells assessed as cell viability at 2 to 64 uM after 24 hrs by MTT assay relative to control; assay type: cell-based; conditions: read-out: Activity
# Outline: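 MTT viability assay. RAW264.7 or HEK293T cells at (1.0−2.0) × 10^5 per well were exposed to a peptide concentration series for 24 h at 37 °C in 5% CO2. MTT was then added at 0.5 mg/mL final for 4 h; formazan was dissolved in DMSO and read at 570 nm. Results average three independent trials.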
# [2] = Antibacterial activity against Salmonella pullorum ATCC 7913 after 24 hrs; assay type: functional, Salmonella enterica subsp. enterica serovar Pullorum; conditions: Salmonella enterica, ATCC 7913, 24 h
# Outline: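 Broth microdilution. Mid-log bacteria in MHB at a final (0.5−1) × 10^5 CFU/mL were mixed with equal volumes of peptide serially diluted in 0.2% BSA. Plates were incubated 24 h at 37 °C and read at A492. MIC is the lowest concentration inhibiting 95% of growth. Each test was repeated at least 3 times.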
# [3] = system: Staphylococcus aureus; assay: Antibacterial activity against Staphylococcus aureus ATCC 29213 after 24 hrs; assay type: functional; conditions: ATCC 29213, 24 h
# Outline: (§1)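 Modified NCCLS broth microdilution. Mid-log bacteria at (0.5−1) × 10^5 CFU/mL in MHB were mixed 1:1 with peptide serially diluted in 0.2% BSA and incubated 24 h at 37 °C. Absorbance was read at 492 nm; MIC is the lowest concentration inhibiting 95% of growth. At least 3 repeats.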
# [4] = system: Staphylococcus aureus; assay: Antibacterial activity against Staphylococcus aureus ATCC 25923 after 24 hrs; assay type: functional; conditions: ATCC 25923, 24 h; outline: as §1
# [5] = system: Escherichia coli; assay: Bactericidal activity against Escherichia coli ATCC 25922; assay type: functional; conditions: read-out: MBC99.9
# Outline: (§2)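 Wells from the 24 h, 37 °C MHB microdilution plates (bacteria at a final (0.5−1) × 10^5 CFU/mL; peptide diluted in 0.2% BSA) were plated on agar and incubated overnight. MBC is the lowest concentration killing >99.9% of cells. Each test was reproduced at least 3 times.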
# [6] = system: Salmonella typhimurium; assay: Bactericidal activity against Salmonella typhimurium ATCC 14028; assay type: functional, Salmonella enterica subsp. enterica serovar Typhimurium; conditions: Salmonella enterica, read-out: MBC99.9; outline: as §2
# [7] = Bactericidal activity against Salmonella pullorum ATCC 7913; assay type: functional, Salmonella enterica subsp. enterica serovar Pullorum; conditions: Salmonella enterica, read-out: MBC99.9; outline: as §2
# [8] = system: Staphylococcus epidermidis; assay: Bactericidal activity against Staphylococcus epidermidis ATCC 12228; assay type: functional; conditions: read-out: MBC99.9; outline: as §2
# [9] = system: Candida albicans; assay: Antifungal activity against Candida albicans cgmcc 2.2086 after 48 hrs by broth microdilution method; assay type: functional; conditions: cgmcc 2.2086, 48 h
# Outline: (§3)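 Modified CLSI M27-A2 broth microdilution. Yeast at (0.5−1) × 10^3 CFU/mL in MOPS-buffered RPMI 1640 was mixed 1:1 with peptide serially diluted in 0.2% BSA and incubated 48 h at 28 °C. Absorbance was read at 492 nm; MIC is the lowest concentration inhibiting 95% of growth. Triplicate, three biological replicates.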
# [10] = system: Candida albicans; assay: Antifungal activity against Candida albicans SP3931 after 48 hrs by broth microdilution method; assay type: functional; conditions: SP3931, 48 h; outline: as §3
# [11] = system: Candida albicans; assay: Antifungal activity against Candida albicans SP3903 after 48 hrs by broth microdilution method; assay type: functional; conditions: SP3903, 48 h; outline: as §3
# [12] = system: Candida albicans; assay: Antifungal activity against Candida albicans SP3902 after 48 hrs by broth microdilution method; assay type: functional; conditions: SP3902, 48 h; outline: as §3
# [13] = system: Candida albicans; assay: Antifungal activity against fluconazole-resistant Candida albicans 56452 after 48 hrs by broth microdilution method; assay type: functional; conditions: Candida albicans, 56452, 48 h; outline: as §3
# [14] = system: Candida albicans; assay: Antifungal activity against fluconazole-resistant Candida albicans 56214 after 48 hrs by broth microdilution method; assay type: functional; conditions: Candida albicans, 56214, 48 h; outline: as §3
# [15] = system: Candida albicans; assay: Antifungal activity against fluconazole-resistant Candida albicans 17546 after 48 hrs by broth microdilution method; assay type: functional; conditions: Candida albicans, 17546, 48 h; outline: as §3
# [16] = system: Candida tropicalis; assay: Antifungal activity against Candida tropicalis cgmcc 2.1975 after 48 hrs by broth microdilution method; assay type: functional; conditions: cgmcc 2.1975, 48 h
# Outline: (§4)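 Modified CLSI M27-A2 broth microdilution. Yeast were suspended in MOPS-buffered RPMI 1640 at a final (0.5−1) × 10^3 CFU/mL and mixed 1:1 with peptide serially diluted in 0.2% BSA. Plates were incubated 48 h at 28 °C and read at A492. MIC is the lowest concentration giving 95% inhibition. Run in triplicate with three biological replicates.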
# [17] = system: Pichia kudriavzevii; assay: Antifungal activity against Candida krusei cgmcc 2.1857 after 48 hrs by broth microdilution method; assay type: functional; conditions: cgmcc 2.1857, 48 h; outline: as §4
# [18] = system: Candida parapsilosis; assay: Antifungal activity against Candida parapsilosis cgmcc 2.3989 after 48 hrs by broth microdilution method; assay type: functional; conditions: Lodderomyces parapsilosis, cgmcc 2.3989, 48 h; outline: as §4
# [19] = system: Candida albicans; assay: Fungicidal activity against Candida albicans SP3931 after 96 hrs; assay type: functional; conditions: SP3931, 96 h, read-out: MFC99.9
# Outline: (§5)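 After the 48 h, 28 °C broth microdilution in MOPS-buffered RPMI 1640 (inoculum (0.5−1) × 10^3 CFU/mL), 50 μL from each well was plated on YM agar for a further 48 h at 28 °C. MFC is the lowest concentration killing at least 99.9% of cells. Triplicate, three biological replicates.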
# [20] = system: Candida albicans; assay: Fungicidal activity against fluconazole-resistant Candida albicans 56214 after 96 hrs; assay type: functional; conditions: Candida albicans, 56214, 96 h; read-out: MFC99.9; outline: as §5
# [21] = system: Candida albicans; assay: Fungicidal activity against Candida albicans 14936 after 96 hrs; assay type: functional; conditions: Candida albicans, 14936, 96 h; read-out: MFC99.9; outline: as §5
# [22] = system: Candida albicans; assay: Fungicidal activity against fluconazole-resistant Candida albicans 17546 after 96 hrs; assay type: functional; conditions: Candida albicans, 17546, 96 h; read-out: MFC99.9; outline: as §5
# [23] = system: Candida parapsilosis; assay: Fungicidal activity against Candida parapsilosis cgmcc 2.3989 after 96 hrs; assay type: functional; conditions: Lodderomyces parapsilosis, cgmcc 2.3989, 96 h; read-out: MFC99.9
# Outline: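 Wells from the 48 h, 28 °C RPMI 1640/MOPS microdilution plates were plated on YM agar and incubated a further 48 h at 28 °C. MFC is the lowest concentration killing at least 99.9% of cells. Run in triplicate with three biological replicates.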
# [24] = system: Escherichia coli; assay: Antibacterial activity against Escherichia coli ATCC 25922 after 18 hrs in presence of NaCl by broth dilution method; assay type: functional; conditions: ATCC 25922, 18 h
# [25] = system: Escherichia coli; assay: Antibacterial activity against Escherichia coli ATCC 25922 after 18 hrs in presence of KCl by broth dilution method; assay type: functional; conditions: ATCC 25922, 18 h
# [26] = system: Escherichia coli; assay: Antibacterial activity against Escherichia coli ATCC 25922 after 18 hrs in presence of MgCl2 by broth dilution method; assay type: functional; conditions: ATCC 25922, 18 h
# [27] = system: Escherichia coli; assay: Antibacterial activity against Escherichia coli ATCC 25922 after 18 hrs in presence of FeCl3 by broth dilution method; assay type: functional; conditions: ATCC 25922, 18 h
# [28] = system: Candida albicans; assay: Antifungal activity against Candida albicans cgmcc 2.2086 in presence of KCl by broth dilution method; assay type: functional
# [29] = system: Candida albicans; assay: Antifungal activity against Candida albicans cgmcc 2.2086 in presence of NH4Cl by broth dilution method; assay type: functional
# [30] = system: Candida albicans; assay: Antifungal activity against Candida albicans cgmcc 2.2086 in presence of FeCl3 by broth dilution method; assay type: functional
Substance,MIC95 [2] [µM],MIC95 [3] [µM],MIC95 [4] [µM],MBC [5] [µM],MBC [6] [µM],MBC [7] [µM],MBC [8] [µM],MIC95 [9] [µM],MIC95 [10] [µM],MIC95 [11] [µM],MIC95 [12] [µM],MIC95 [13] [µM],MIC95 [14] [µM],MIC95 [15] [µM],MIC95 [16] [µM],MIC95 [17] [µM],MIC95 [18] [µM],MFC [19] [µM],MFC [20] [µM],MFC [21] [µM],further results
H-RRWRWWWRWRR-NH2,2,2,4,4,8,4,8,4,4,4,4,4,4,4,2,2,8,8,8,8,"viability at 24 h, up to 64 µM [1]: 70 to 80%; MFC [22]: 4 µM; MFC [23]: 16 µM; MIC [24]: 4 µM; MIC [25]: 4 µM; MIC [26]: 2 µM; MIC [27]: 4 µM; MIC [28]: 8 µM; MIC [29]: 4 µM; MIC [30]: 4 µM"
H-RWRWWWRWR-NH2,2,4,4,4,4,8,8,8,8,8,8,4,4,1,2,4,16,16,8,8,"viability at 24 h, up to 64 µM [1]: 70 to 80%; MFC [22]: 2 µM; MFC [23]: 32 µM; MIC [24]: 4 µM; MIC [25]: 4 µM; MIC [26]: 2 µM; MIC [27]: 4 µM; MIC [28]: 16 µM; MIC [29]: 8 µM; MIC [30]: 8 µM"
H-RWWRRWRRWWR-NH2,4,4,8,16,32,8,8,4,8,2,4,8,4,4,2,2,16,16,8,4,MFC [22]: 4 µM; MFC [23]: 32 µM; MIC [24]: 16 µM; MIC [25]: 16 µM; MIC [26]: 8 µM; MIC [27]: 16 µM; MIC [28]: 8 µM; MIC [29]: 4 µM; MIC [30]: 4 µM
H-RFRFFFRFR-NH2,2,4,4,8,8,8,8,8,8,4,4,4,8,4,2,4,16,16,16,8,"viability at 24 h, up to 64 µM [1]: 70 to 80%; MFC [22]: 4 µM; MFC [23]: 32 µM; MIC [24]: 4 µM; MIC [25]: 4 µM; MIC [26]: 2 µM; MIC [27]: 4 µM; MIC [28]: 32 µM; MIC [29]: 8 µM; MIC [30]: 8 µM"
